# PGC1a acetyl inh: PGC1a acetylation modulation, inhibitor mode; U2OS PGC1a acetylation, AlphaScreen anti-acetyl-lysine; with virally co-expressed GCN5 acetyltransferase; inhibition, % at 15.6 µM; 0.17% of 350,000 active;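 active = every replicate shows inhibition of at least 40%; inconclusive = mean inhibition at least 40% but some replicate below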;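 note: 0% = neutral control wells and 100% = positive control wells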
# SIRT5 inh: sirtuin-5 (human) deacylase inhibition; inhibition, % at 15 µM; 1.1% of 330,000 active; Purified SirT5, succinyl-peptide AMC, trypsin-coupled fluorescence; Q9NXA8; AID 652115; in the data active = inhibition above about 15%; inconclusive = no clear call, values can overlap the other calls
# Target sequence (Q9NXA8 whole entry, looked up): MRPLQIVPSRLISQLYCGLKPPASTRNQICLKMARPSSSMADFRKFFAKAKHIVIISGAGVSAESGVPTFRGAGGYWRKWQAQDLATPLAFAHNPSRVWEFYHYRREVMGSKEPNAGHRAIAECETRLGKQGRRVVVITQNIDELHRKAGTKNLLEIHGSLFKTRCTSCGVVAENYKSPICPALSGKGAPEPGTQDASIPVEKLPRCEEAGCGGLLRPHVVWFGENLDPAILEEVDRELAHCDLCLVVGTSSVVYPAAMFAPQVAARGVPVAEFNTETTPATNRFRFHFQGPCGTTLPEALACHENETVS
# DENV2 CPE rescue: inhibitors of DENV2 cytopathic effect. DENV2-infected cells, cytopathic effect rescue, plate reader. CPE inhibition, % at 9.99 µM. 1.7% of 350,000 active; in the data active = CPE inhibition above about 20%, passing the limit was not always enough; inconclusive = no clear call, values can overlap the other calls; tested in BHK-21 cells;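 note: 0% = median of neutral control wells and 100% = median of positive control wells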
# S100A4 inh HTS: S100A4-myosin IIA interaction inhibition. P26447. S100A4/TAMRA-MyoIIA peptide fluorescence polarization. inhibition, % at 10.7 µM. 0.14% of 360,000 active. AID 652163;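 active = mean inhibition of at least 70% across replicates, with every replicate also reaching that level; inconclusive = mean inhibition reaches 70% but some replicates fall short; inactive = mean inhibition below 70%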
# Target sequence (P26447 whole entry, looked up): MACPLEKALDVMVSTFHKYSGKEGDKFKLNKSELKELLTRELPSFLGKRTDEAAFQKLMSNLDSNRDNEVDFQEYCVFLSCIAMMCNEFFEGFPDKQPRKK
#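 Test system – S100A4 monomer (human) · Compound – single-point compound testing · Schedule – 5 min incubation before reading · Probe or stimulus – TAMRA-labelled myosin IIA heavy-chain peptide probe, 5 nM · Benchmarks – neutral control DMSO, positive control TFP · Medium – Calcium-containing HEPES buffer, pH 7.2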
# C2C12 statin: suppression of simvastatin myotoxicity | 0.78% of 330,000 active | AID 602340 | rescue of ATP level, % at 7.49 µM | C2C12 myotubes + simvastatin, ATP luminescence, 48 h; scaled: DMSO 0, geranylgeraniol control 100;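 active = mean ATP rescue above about 67%, or every replicate alone reaching that limit, limit read from the data, passing the limit was not always enough; inconclusive = no clear call, values can overlap the other calls; inactive = mean under the limit and some replicate under it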;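 note: myotubes were challenged with 10 µM simvastatin during compound exposure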
# C2C12 COX5a inh: reduces COX5a expression driven by PGC-1a in C2C12 myotubes | C2C12 myotubes PGC-1a adenovirus, COX5a qPCR | shares compounds with PGC1a acetyl inh | 45 tested, under 10 active | maximal activity, %;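 active = fitted dose curve reaching 40% activity at or below the highest valid dose tested; inconclusive = flat fit between 30% and 70%, or an unusable fit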
# AID743468: change in PGC-1a target gene PDK4 expression, dose response, C2C12 myotubes, RT-qPCR, cherry-pick; PDK4 expression increase, % at 19.5 µM; 45 tested, under 10 active; shares compounds with PGC1a acetyl inh; AID 743468; PGC-1a adenovirus, PDK4 mRNA qPCR;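 active = fitted curve reaching a 40% PDK4 expression rise at or below the top valid tested dose; inconclusive = no clear call, values can overlap the other calls; inactive = the rest, including shifts the wrong way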
# Numbers without * were called inactive; ? = inconclusive; . = no result given; ! = repeats disagree. Shown are actives, neighbours in structure and some others; about 2.9% of the full set was active somewhere.
SMILES,PGC1a acetyl inh,SIRT5 inh,DENV2 CPE rescue,S100A4 inh HTS,C2C12 statin,C2C12 COX5a inh,AID743468
C[C@H](NC(=O)N(C)C[C@H]1OCc2ccccc2-c2c(n(C)c3ccccc23)C(=O)N([C@H](C)CO)C[C@H]1C)c1ccccc1,3,3,32*,-8,.,.,.
CC(C)C[C@@H](CN=[N+]=[N-])N1CCN(C)CCC1=O,-9,-2,-13,-1,3,.,.
C[C@@H]1CCCCO[C@H](CN(C)S(=O)(=O)c2ccccc2)[C@H](C)CN([C@@H](C)CO)C(=O)c2cc(NS(=O)(=O)c3ccc(F)cc3)ccc2O1,-6,8,-4,2,.,.,.
CC[C@H](C)[C@H](NC(=O)c1ccc(Cl)cc1)C(=O)OCC(=O)c1ccc2c(c1)NC(=O)CO2,?,.,.,.,-1,-16,5
CCN1CCN(Cc2ccc(NC(=O)c3cc(NC(=O)c4cncc(-c5ccc(C#N)cc5)c4)cc(OC)c3)cc2C(F)(F)F)CC1,86*,.,-14,-3,-5,-46,1
O=c1cc(CSc2ccccn2)[nH]c(=O)[nH]1,?,.,.,.,.,-27,-6
C[C@H](CO)N1C[C@H](C)[C@@H](CN(C)C(=O)C2CCC2)Oc2cc(Br)ccc2S1(=O)=O,-2,.,.,.,36,.,.
Cc1nc2ccccn2c1C(=O)/C=C/c1ccc(F)cc1,?,.,.,.,23,-23,6
Cc1cc2c(c(/C=C/C(=O)c3ccccc3)c1)OC1(C=C2)Oc2ccccc2C(=O)N1C (centres undefined),50*,-1,15,3,.,-44,-53
CC1(C(=O)NS(=O)(=O)Cc2ccccc2)CCN1C(=O)c1ccc(C2CCCCC2)cc1 (centres undefined),-10,1,-5,3,7,.,.
COCC#Cc1ccc([C@@H]2[C@@H](CO)N3CCCCN(S(=O)(=O)c4ccccc4C)C[C@@H]23)cc1,-3,11,-2,-8,.,.,.
CS(=O)c1nc(-c2ccc(Br)cc2)cc(-c2ccccc2)c1C#N (centres undefined),91*,-2,-3,7,-4,-38,11
COc1ccc2c3c([nH]c2c1)[C@H](CO)N(C(=O)C1CCCCC1)CC31CN(C(=O)NC(C)C)C1,.,-4,-7,8,.,.,.
Cc1ccccc1S(=O)(=O)N1C[C@H](O)COC[C@H]2O[C@H](CC(=O)NCCc3ccccc3)CC[C@@H]21,3,8,1,9,14,.,.
O=C(C[C@H]1CC[C@@H](NC(=O)c2ccccc2)[C@H](CO)O1)Nc1ccc(-c2ccccc2)cc1,44*,-4,0,18,-47,-29,-29
c1ccc(-c2ccc(C3[C@H]4CNC[C@@H]3N4Cc3cccc(-c4ccncc4)c3)cc2)cc1 (some centres undefined),.,1,-1,1,.,.,.
COc1ccc2c3c([nH]c2c1)[C@@H](CO)N(C(=O)c1ccccc1)CC31CCN(C(=O)NC(C)C)CC1,-2,.,4,5,.,.,.
C(=N\Nc1ncnc2sc3c(c12)CCC3)/c1cccs1,30,.,.,.,-4,.,.
Cc1cc(C)nc(SCC(=O)Nc2ccc(Br)cn2)n1,-1,.,.,.,-12,.,.
O=C(Nc1ccc(C(F)(F)F)cc1)N1C[C@@H]2N[C@H](C1)C2c1ccc(-c2ccccc2)cc1 (some centres undefined),?,21*!,7,10,.,-43,-24
Cc1noc(C)c1NC(=O)N(C)C[C@H]1Oc2c(NC(=O)Nc3ccc4c(c3)OCO4)cccc2C(=O)N([C@@H](C)CO)C[C@@H]1C,11,-3,-1,10,-4,.,.
C[C@H]1CN([C@@H](C)CO)S(=O)(=O)c2ccc(-c3ccccc3)cc2O[C@@H]1CN(C)Cc1cccc(F)c1,48*,3,-6,9,-46,-51,-20
CO[C@H]1CN(C)C(=O)c2cc(NC(=O)C3CC3)ccc2OC[C@H](C)N(C(=O)c2ccccc2F)C[C@@H]1C,-2,10,0,-5,-1,.,.
O=C(C[C@H]1CC[C@@H]2[C@H](COC[C@@H](O)CN2S(=O)(=O)c2ccc(Cl)cc2)O1)NCc1ccc(Cl)c(Cl)c1,8,-1,-7,8,7,.,.
COC(=O)C[C@@H]1CC[C@@H]2[C@H](COc3ccc(NC(=O)NC(C)C)cc3C(=O)N2C)O1,3,7,-2,4,3,.,.
Cc1nc(Nc2ccc(S(N)(=O)=O)cc2)sc1C(=O)Nc1ccccc1,?,5,0,4,.,-26,-8
CCOc1ccc(S(=O)(=O)NN)cc1,-7,.,.,.,96*,.,.
O=C(COC(=O)c1cc(=O)[nH]c2ccccc12)c1ccccc1,-1,2,-4,2,4,.,.
COc1cccc(NC(=O)Nc2ccc3c(c2)C(=O)N(C)C[C@H](OC)[C@@H](C)CN(C)[C@H](C)CO3)c1,11,.,2,3,6,.,.
C[C@@H]1CN([C@@H](C)CO)S(=O)(=O)c2ccc(-c3cccc(F)c3)cc2O[C@H]1CN(C)C(=O)c1cccc(F)c1,15,3,?,8,-103,.,.

# Bioassay records: PubChem BioAssay, Broad Institute
